This is an account of results in ChEMBL document CHEMBL1132715, “Comparative molecular field analysis of hydantoin binding to the neuronal voltage-dependent sodium channel” (J Med Chem, 1999).

For orientation: logP means a log measure of how a compound divides between an organic and an aqueous phase. In general, IC50 refers to the concentration at which inhibition is half-maximal.

A short description of series [1]: Partition coefficient (logP). Format: physicochemical. The note with it: octanol/water.
Series [2] deals with Sodium channel alpha subunits; brain (Types I, II, III) (Rattus norvegicus, UniProt P04775+P04774+P08104). Put plainly: In vitro inhibition of Voltage-gated sodium channel by the displacement of [3H]batrachotoxin A 20-alpha-benzoate in rat brain cerebral cortex synaptoneurosomes. Format: tissue-based. Summed up:
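Rat cerebral cortex gray matter synaptoneurosomes (~1 mg protein), washed in HEPES/choline chloride buffer pH 7.4 and stored at –70 °C. […] Filtration read-out; nonspecific binding taken with 300 μM veratridine. Points run in triplicate; IC50 by Probit analysis, using only 10–90% inhibition.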
For orientation: In a radioligand displacement assay an active substance lowers the binding of a labelled ligand.

As to `CCCCCCCC(O)(C(N)=O)c1ccccc1` (stereo unspecified), the logP in series [1] (read-out: logP) amounted to 3.7. The same compound had a concentration for half-maximal inhibition (IC50) in series [2] of 9 µM. With `O=C1NC(=O)C2(CCCc3ccccc32)N1` (stereo unspecified), the logP in series [1] (read-out: logP) amounted to 1.46. Take `O=C1NC(=O)C2(CCc3ccccc32)N1` (stereo unspecified): the logP in series [1] (read-out: logP) worked out at 0.96. Take `CCCCCCC1(c2ccccc2)NC(=O)NC1=O` (stereo unspecified): the logP in series [1] (read-out: logP) stood at 3.4. Moreover, the half-inhibitory concentration (IC50) in series [2] was found to be 13 µM. As for `O=C1NC(=O)C2(CCCCCc3ccccc32)N1` (stereo unspecified), in series [1] (read-out: logP), the logP came out at 2.46.

Take `CC12C(=O)NC(=O)N1CCc1ccccc12` (stereo unspecified): the logP in series [1] (read-out: logP) was 1.52. For `CCN1C(=O)NC(=O)C1(C)c1ccccc1` (stereo unspecified), the log partition coefficient (logP) in series [1] (read-out: logP) was 2.02.

As to `CCCCCCCCCC1(c2ccccc2)NC(=O)NC1=O` (stereo unspecified), in series [1] (read-out: logP), the logP worked out at 4.96. Also, the IC50 in series [2] was found to be 5 µM.

Consider `CCCCC1(c2ccc(C)cc2)NC(=O)NC1=O` (stereo unspecified), for which, in series [1] (read-out: logP), the log partition coefficient (logP) worked out at 2.96. Consider `O=C1NC(=O)C(c2ccccc2)(C2CCCCC2)N1` (stereo unspecified), for which the logP in series [1] (read-out: logP) was determined as 2.96. For the same compound, the IC50 in series [2] was 58 µM. As for `O=C1NC(=O)C2(CCCCc3ccccc32)N1` (stereo unspecified), the logP in series [1] (read-out: logP) is 1.96. Take `CCCCC1(c2cccc(C)c2)NC(=O)NC1=O` (stereo unspecified): the log partition coefficient (logP) in series [1] (read-out: logP) turned out to be 2.96. For `CCCCCCCC1(c2ccccc2)NC(=O)NC1=O` (stereo unspecified), the lipophilicity (logP) in series [1] (read-out: logP) was 3.96. In series [2], this compound yielded an IC50 of 5 µM. Turning to `CCCCC1(c2ccccc2C)NC(=O)NC1=O` (stereo in doubt; 14a), the logP in series [1] (read-out: logP) was 2.96.

`CCCCC1(c2ccccc2C)NC(=O)NC1=O` (stereo in doubt; 14b) yielded a logP in series [1] of 2.96.

As to `NC(=O)N1c2ccccc2C=Cc2ccccc21` [CARBAMAZEPINE], the logP in series [1] (read-out: logP) was 2.13.
